High-throughput results (PubChem)
TNF necrop inh: inhibitors of TNF-alpha induced necroptosis in Jurkat FADD-/- cells | Jurkat FADD-/- TNF necroptosis rescue, ATP luminescence, 24 h; 0 = TNF only, 100 = no-TNF cells | activation (protection from cell death), % at 10 µM | 220,000 compounds, 0.068% hits | AID 463075;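 active = activation, meaning protection from cell death, of at least 50% relative to plate controls; inactive = activation below 50%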;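 also: necroptosis triggered by 40 ng/mL TNF-alpha added together with compound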
HSV replic up: HSV replication enhancement; HSV replication augmentation in cells, fold increase; maximum fold increase; 220,000 compounds, 0.005% hits; in the data active = maximum fold increase above about 1.5; inconclusive = no clear call, values can overlap the other calls; tested in PC3 cells
Dynein transport: blocks dynein driven cargo transport along microtubules; 3617.4 mouse cells, GR-EGFP nuclear translocation imaging; test concentration mostly 20 µM; stimulated with dexamethasone, 1 µM; active compounds read low; z-score, hits read low; 220,000 compounds, 0.47% hits; AID 1381;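 active = plate z-score of nuclear minus cytoplasmic receptor signal below a set negative limit, without overly bright fluorescence or cell loss, cut at about -3.5 in these data, passing the limit was not always enough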;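 also: z-score of nuclear minus cytoplasmic ring GR-EGFP intensity difference per well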
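Buffer or medium – tet-free medium with charcoal-stripped serum · Signal – automated 10x imaging of fixed Hoechst-stained cells · Also added – dexamethasone agonist, 1.0 µM final, for 30 min · Incubation – induction 48 h, compound 1 h, agonist 30 min · Read-out – GR-EGFP nuclear translocation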
zVAD death inh: L929 zVAD cell death inhibition. L929 zVAD necroptosis rescue, ATP luminescence, 24 h; with zVAD 60 µM. viability rescue, % at 10 µM. 220,000 compounds, 0.38% hits. AID 1377;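 active = activation, scaled between plate controls, above about 75%, limit read from the data; inactive = activation under that limit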
Furin inhibitor: inhibitors of human furin | purified furin, fluorogenic substrate cleavage | inhibition, % at 20 µM or 30 µM | 220,000 compounds, 0.061% hits; in the data active = inhibition above about 25%
Target sequence (P09958 108-714 limits assumed): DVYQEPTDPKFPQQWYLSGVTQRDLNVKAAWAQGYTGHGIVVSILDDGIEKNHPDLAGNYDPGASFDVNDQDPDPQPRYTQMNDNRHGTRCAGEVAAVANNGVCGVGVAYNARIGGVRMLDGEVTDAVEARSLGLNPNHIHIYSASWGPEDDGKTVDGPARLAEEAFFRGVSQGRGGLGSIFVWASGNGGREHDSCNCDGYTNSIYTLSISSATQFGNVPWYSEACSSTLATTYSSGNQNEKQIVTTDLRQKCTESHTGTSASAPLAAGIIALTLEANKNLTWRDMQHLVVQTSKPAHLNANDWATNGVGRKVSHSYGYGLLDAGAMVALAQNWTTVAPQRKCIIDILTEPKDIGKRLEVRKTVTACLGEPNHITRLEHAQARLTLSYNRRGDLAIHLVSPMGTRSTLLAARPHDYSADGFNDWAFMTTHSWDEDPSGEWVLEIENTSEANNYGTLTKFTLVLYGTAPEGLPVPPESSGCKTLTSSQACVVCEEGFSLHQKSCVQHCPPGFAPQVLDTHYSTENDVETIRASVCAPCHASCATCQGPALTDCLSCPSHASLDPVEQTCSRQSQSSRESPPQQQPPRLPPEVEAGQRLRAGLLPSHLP
Autophagy mod: autophagy modulation, high-content screen | MEF GFP-LC3 puncta imaging; test concentration mostly 10 µM | calls only at 10 µM (by protocol) | 190,000 compounds, 0.98% hits;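 active = percentage of spot-positive cells more than 3 SD above its plate mean, without a fluorescence outlier flag or 80% toxicity; inconclusive = no clear call, values can overlap the other calls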
Hits are given with their value; – = inactive; ? = inconclusive; · = no result given; + = active, no number. The list is not random: actives were taken first. Their share in the collection is about 1.8%.

SMILES	TNF necrop inh	HSV replic up	Dynein transport	zVAD death inh	Furin inhibitor	Autophagy mod
CCOC(=O)N/N=C(\C)c1ccc(-n2cnnn2)cc1	–	–	–	–	–	–
COc1ccc2oc(=Nc3cc(F)ccc3F)c(C(N)=O)cc2c1	–	–	–	–	–	+
O=C(Nc1ccccn1)C1COc2ccccc2O1 (stereo not given)	–	–	–	–	–	–
CSc1nnc(CCCCCCCCc2nnc(SC)o2)o1	–	–	–	–	–	·
COc1ccccc1-n1cnnc1SCC(=O)Nc1cc(C(C)(C)C)nn1-c1ccccc1	–	–	–	105	–	–
N/C(=N/OC(=O)c1ccc(Cl)cc1)c1ncc([N+](=O)[O-])s1	–	–	–	–	–	·
C/C(=N\NC(=O)c1ccc(Cl)c(S(=O)(=O)Nc2ccccc2Cl)c1)c1ccncc1	–	–	–	–	–	–
Cc1ccc(NC(=O)Cn2cnc3c(cnn3C(C)(C)C)c2=O)cc1	–	–	–	84.5	–	–
COc1ccc(CN2C3CCCC2CC(NC(=O)/C=C/c2ccccc2)C3)cc1 (stereo not given)	–	–	–	–	–	+
Nc1ccc2c(c1)Cc1cc([N+](=O)[O-])ccc1-2	–	?	–	–	–	+
CC(=O)c1c(N2CCN(C)CC2)nc(=S)n(-c2cc(C)ccc2C)c1C	–	–	–	–	–	–
COC(=O)c1cn(NC(=O)C2CCC(C)CC2)c(=O)c2ccccc12 (stereo not given)	–	–	–	–	–	–
CC1CCCCN1C(=O)C1CCCCN1S(=O)(=O)c1cccc([N+](=O)[O-])c1 (stereo not given)	–	–	–	–	–	·
COc1c(Cl)cc(Br)c(OC)c1C(=O)NC(=O)Nc1nc(C)cc(C)n1	–	–	–	–	–	·
O=c1cc(-c2ccccc2)nc(SCc2ccccc2F)[nH]1	–	–	–	–	–	–
CC(C)CCn1c(=O)c2ccccc2n2c(CN3CCCC3)nnc12	–	–	–	–	–	–
CCOc1ccc(Nc2nc(NCC3CCCO3)c3ccccc3n2)cc1 (stereo not given)	–	–	–	–	–	+
COc1cc(C(=O)N(c2ccc(C)c(C)c2)C2C=CS(=O)(=O)C2)cc(OC)c1OC (stereo not given)	–	–	–	–	–	–
CCOC(=O)c1ccc(NCCOC)c([N+](=O)[O-])c1	–	–	–	–	–	+
Cc1ccc(CN(CC(=O)NC2CCCC2)C(=O)CSc2nnc(COc3ccccc3)o2)cc1	–	–	–	–	25.0	–
CCOc1ccc(-n2c(SCC(=O)c3c(N)n(C)c(=O)n(C)c3=O)nnc2-c2cccnc2)cc1	–	–	–	–	–	–
CC(=O)N1CCc2cc(S(=O)(=O)N3c4ccccc4CC3C)ccc21 (stereo not given)	–	–	–	–	–	+
CSc1nc(N)nc(SCC(=O)c2ccccc2)c1C#N	–	–	–	–	–	+
CCC(=O)Nc1cccc(C2=NOC3(C2)C[C@H](C(N)=O)N(C(=O)CC#N)C3)c1 (stereo not given in full)	–	–	–	–	–	·
O=C(CC1C(=O)NCCN1Cc1ccc(F)c(F)c1)NCCCn1ccnc1 (stereo not given)	–	–	–	–	–	–
SMILES	TNF necrop inh	HSV replic up	Dynein transport	zVAD death inh	Furin inhibitor	Autophagy mod
COc1cccc(/C=C(/C#N)c2ccc(F)cc2)c1OCc1cccc(C(=O)O)c1	–	–	–	–	–	–
C=CCN(CC=C)C(=S)NC(=O)Cc1cccc2ccccc12	–	–	–	–	–	–
CCOC(=O)C(CC)Sc1nnc(COc2ccc(C)cc2)n1-c1ccccc1 (stereo not given)	–	–	–	–	28.4	–
Cc1ccc(-c2ccc(SCC(=O)c3ccccc3)nn2)cc1	–	–	–	–	–	–
Cn1c(=O)oc2cc(S(=O)(=O)N3CCC(C(=O)NCc4cccs4)CC3)ccc21	–	–	–	–	–	–
COc1ccc(OC)c(N/C(=N/C(=S)Nc2ccccc2)Nc2nc(C)cc(C)n2)c1	–	–	–	–	–	·
CN1CC=C2C(C#N)=C(N)C(C#N)(C#N)C(c3cccc(Cl)c3Cl)C2C1 (stereo not given)	–	–	–	–	–	+
CS(=O)(=O)c1ccc2nc(NC(=O)Nc3cccc(Cl)c3)sc2c1	–	–	–	83	–	–
Cc1sc2ncn(Cc3ccccc3F)c(=O)c2c1C	95	–	–	–	–	–
COc1ccc(CCn2c(-n3nc(C)cc3C)nc3c2c(=O)[nH]c(=O)n3C)cc1	–	–	–	–	–	+
COc1ccc(NC(=O)c2ccc(OC(=S)N(C)c3ccc(OC)cc3)cc2)cc1	68	–	–	–	–	–
COc1ccc(S(=O)(=O)Nc2cc(Sc3ncn[nH]3)c(O)c3ccccc23)cc1	–	·	-4.5	–	–	–
Cc1cc(NC(=O)C2COc3ccccc3O2)no1 (stereo not given)	90	–	–	–	–	–
CC1=C(CC[C@@H](C)CO)OC2CC3C4CCC5CC(O)CCC5(C)C4CC(=O)C3(C)C12 (stereo not given in full)	·	–	·	·	·	·
CC1(C)CC(=O)C(C=Nc2ccncc2)=C(O)C1	–	–	–	–	–	–
CC(OC(=O)c1oc2ccccc2c1COc1ccccc1)C(=O)NC(N)=O (stereo not given)	–	–	–	–	–	+
CC1CCC(C(C)C)C(OC(=O)C[n+]2cc(-c3ccc(Cl)cc3)n3c2CCCCC3)C1 (stereo not given)	–	–	–	–	–	+
COC(=O)c1cc(=O)n(Cc2ccc3c(c2)OCO3)c(=Nc2ccc(F)cc2)s1	–	–	–	–	–	–
COc1ccc(C2SCCN2C(=O)c2ccc([N+](=O)[O-])cc2)cc1 (stereo not given)	–	–	–	–	–	–
CCN(CCn1cccn1)C(=O)CC1C(=O)NCCN1Cc1ccc(OC)c(OC)c1 (stereo not given)	–	–	–	–	–	+
Cc1ccccc1-c1ccc(/C=C2/SC(N3CCOCC3)=NC2=O)o1	–	–	–	–	–	·
N#C/C(=C/c1ccc(N2CCOCC2)o1)c1nc2ccccc2[nH]1	–	·	–	–	–	?
COC(=O)c1cc(=O)n(Cc2ccc3c(c2)OCO3)c(=Nc2ccccc2)s1	–	–	-3.5	–	–	–
CC1CCN(C(=O)CSc2nc(N)c3c4c(sc3n2)CN(C)CC4)CC1	–	–	–	–	–	–
Cn1cc(/C=C(\C#N)C(=O)Nc2cccc([N+](=O)[O-])c2)c2ccccc21	–	–	–	–	–	+
SMILES	TNF necrop inh	HSV replic up	Dynein transport	zVAD death inh	Furin inhibitor	Autophagy mod
C=CCn1cnc2c(c1=O)c1nc3ccccc3nc1n2/N=C/c1cc(OC)c(OC)c(OC)c1	–	–	–	–	–	+
O=C1N=C(N2CCOCC2)S/C1=C\c1ccc(-c2ccccc2Cl)o1	–	–	–	–	–	+
CCC(C)N(CC(=O)Nc1cccc(C)c1C)C(=O)CCl (stereo not given)	–	–	–	–	–	+
COc1ccc(-n2c3c(c(=O)[nH]c2=O)C(NC(C)=O)(C(F)(F)F)C(=O)N3)cc1 (stereo not given)	–	–	–	–	–	–
O=C(NN1C(=O)C2CC=C(Cl)CC2C1=O)c1ccncc1 (stereo not given)	–	–	–	–	–	–
O=C(NCc1ccccc1)C1COc2ccccc2O1 (stereo not given)	–	–	–	–	30	–
CC(CSc1nnnn1-c1ccccc1)Cn1c(N2CCCC2)nc2c1c(=O)[nH]c(=O)n2C (stereo not given)	–	–	–	–	–	+
